Data taken from ChEMBL document CHEMBL3244351, “Aroyl- and arylisoquinolineacetic acids as antiinflammatory agents” (1978).
The source made the active and inactive calls. The calls are words filed in the database; no cut-off is given here.

What was measured:
[1] = tested on: Rattus norvegicus; assay: Antiinflammatory activity in carrageenan-induced rat assessed as efficacy ratio for reduction in pleural effusion at 316 mg/kg, po after 5 hrs by Evans blue assay relative to control; assay type: functional
How it was run: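 Rats given 316 mg/kg orally (two rats), then intrapleural injection of 5 mL 0.075% Evans blue/0.5% carrageenan type 7. Pleural effusion volume measured at 5 h. Efficacy ratio is control effusion volume divided by treated effusion volume, judged by sequential analysis; a ratio ≥1.30 counts as active.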

[2] = tested on: Rattus norvegicus; assay: Antiinflammatory activity in Evans blue carrageenan-induced pleural effusion rat model assessed as decrease in volume of pleural fluid at 100 mg/kg relative to control
[3] = tested on: Rattus norvegicus; assay: Antiinflammatory activity in adjuvant-induced arthritic rat chronic inflammation model assessed as […] at 31.6 mg/kg; assay type: functional, organism-based; set-up: dose 31.6 mg/kg

Row | Structure (SMILES) | T/C [1] | Activity [2] | Activity [3]
1 | O=C(O)c1cc2ccccc2c(-c2ccccc2)n1 | 1.26 | inactive | –
2 | O=C(O)c1cc2ccccc2c(C(=O)c2ccccc2)n1 | 1.28 | – | –
3 | Br.O=C(c1ccccc1)c1nccc2ccccc12 | 0.83 | inactive | –
4 | Br.CCOC(=O)Cc1cc2ccccc2cn1 | 1.2 | – | –
5 | NC(=O)Cc1cc2ccccc2c(-c2ccc(Cl)cc2)n1 | – | 22% | inactive
6 | Br.O=C(c1ccccc1)c1ccccn1 | 1.23 | inactive | –
7 | O=C(O)c1ccc2ccccc2c1 [BETA-NAPHTOIC ACID] | 1.13 | inactive | –
8 | Br.Cc1cc2ccccc2c(C(=O)c2ccccc2)n1 | 0.93 | inactive | –
9 | NC(=O)Cc1cc2ccccc2c(-c2ccccc2)n1 | 1.33 | 14% | –
10 | NC(=O)Cc1cc2ccccc2c(C(=O)c2ccccc2)n1 | 0.9 | inactive | –
11 | NC(=O)Cc1cnc(-c2ccccc2)c2ccccc12 | – | 9% | –
12 | Br.CCOC(=O)c1cc2ccccc2cn1 | 1.97 | 1% | –
13 | CCOC(=O)c1nc(-c2ccccc2)c2ccccc2c1OC(C)=O | 1.06 | inactive | –
14 | CCCCC1C(=O)N(c2ccccc2)N(c2ccccc2)C1=O | – | – | Active
